MrgX1 allo act – positive allosteric modulators of MrgX1, primary screen, HEK293 cells, Fluo-4 calcium flux; Mas-related G-protein coupled receptor member X1 (Homo sapiens), Q96LB2; 0.63% of 310,000 active; FDSS; active compounds read high; B-score at 10 µM; AID 588675, 2011;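 active = plate-corrected calcium response at least 3 library SD above typical, normal starting fluorescence, not activating the receptor alone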;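 also: compound read alongside a low EC10 to EC30 dose of BAM8-22 agonist; peak minus trough fluorescence over baseline measured at the second addition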
Target sequence (Q96LB2 whole entry, looked up): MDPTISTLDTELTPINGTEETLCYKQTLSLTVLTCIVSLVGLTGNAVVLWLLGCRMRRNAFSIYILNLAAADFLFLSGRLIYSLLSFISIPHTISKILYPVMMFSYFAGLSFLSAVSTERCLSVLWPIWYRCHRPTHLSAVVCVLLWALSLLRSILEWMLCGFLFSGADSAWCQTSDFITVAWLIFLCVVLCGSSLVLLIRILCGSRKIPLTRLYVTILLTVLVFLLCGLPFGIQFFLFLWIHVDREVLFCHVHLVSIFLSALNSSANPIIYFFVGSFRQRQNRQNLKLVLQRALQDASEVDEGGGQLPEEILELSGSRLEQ
MrgX1 antagonist – antagonists of human MrgX1 receptor, primary screen, HEK293 cells, Fluo-4 calcium flux; Mas-related G-protein coupled receptor member X1 (Homo sapiens), Q96LB2; BAM8-22 antagonism; active compounds read low; B-score at 10 µM; 1.3% of 310,000 active;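 active = calcium-response B-score plate-corrected more than 3 library SD below zero, starting fluorescence within 5 deviations, no agonist response on first addition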;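 also: peak minus trough fluorescence over baseline after final BAM8-22 challenge near maximal dose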
MrgX1 ag – agonists of human MrgX1 receptor, primary screen, HEK293 cells, Fluo-4 calcium flux | Mas-related G-protein coupled receptor member X1 (Homo sapiens), Q96LB2 | Fluo-4 calcium fluorescence, agonist mode; active compounds read high | B-score at 10 µM | 0.44% of 310,000 active | AID 588627, 2011;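 active = calcium response B-score plate-corrected fluorescence ratio at least 3 library SD, with starting fluorescence B-score inside 5 SD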
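System: HEK293 cells stably expressing human MrgX1 receptor; Dosing: test compound in the initial addition of three; Schedule: overnight plating, then 30 min 37 °C plus 30 min room-temperature dye loading; Detection: kinetic calcium dye fluorescence, Fluo-4 NW; Controls: per-plate positive and negative controls for Z′ factor.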
RGS4 pot – RGS4 potentiators or activators, primary screen, cell-based, HEK293 M3R inducible RGS4, calcium flux. carbachol calcium flux Fluo4; active compounds read low. 0.92% of 310,000 active. B-score at 10 µM;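 active = B-score of the integrated calcium signal more than 4 SD below the library mean, with starting fluorescence not abnormally high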;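 also: negative B-score means reduced calcium response which marks RGS4 activation or potentiation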
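Material: M3R-expressing HEK293 line, RGS4 induced by doxycycline | Schedule: Overnight RGS4 induction, 30 min dye load 37 °C, 20 min compound RT | Measured by: Fluo4 fluorescence kinetic imaging of calcium | Read-out: Integrated calcium ratio converted to B score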
RGS4 inh – RGS4 inhibitors, primary screen, cell-based, HEK293 M3R inducible RGS4, calcium flux; B-score at 10 µM; 0.45% of 310,000 active; Fluo-4 calcium flux; active compounds read high; triggered by carbachol at its EC20; Regulator of G-protein signaling 4 (Homo sapiens), P49798;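 active = B-score, a plate-corrected calcium signal, over three deviations above library mean, with baseline fluorescence within five deviations of library mean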;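 also: RGS4 expression induced by doxycycline in cells with stable M3 receptor; B-score is computed from the integrated fluorescence ratio over baseline after carbachol; higher B-score means a larger calcium signal and so more RGS4 inhibition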
Target sequence (P49798 whole entry, looked up): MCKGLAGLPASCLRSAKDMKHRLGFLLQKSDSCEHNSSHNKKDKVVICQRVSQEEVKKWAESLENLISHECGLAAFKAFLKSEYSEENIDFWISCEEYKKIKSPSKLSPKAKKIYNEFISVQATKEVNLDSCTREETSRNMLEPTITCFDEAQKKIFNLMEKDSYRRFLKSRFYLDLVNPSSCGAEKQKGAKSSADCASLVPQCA
MrgX1 ant reconf – MrgX1 receptor antagonists, duplicate retest, confirmation, HEK293 cells, Fluo-4 calcium flux; AID 602420, 2012; BAM8-22 calcium flux; active compounds read low; 19% of 2,300 active; remaining BAM8-22 calcium response % of control (active compounds read low), % at 10 µM; shares compounds with MrgX1 antagonist;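 active = remaining agonist calcium response no higher than 100% minus 3 SD of agonist-only control wells, with starting fluorescence near control levels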;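 also: agonist BAM8-22 given at a near maximal EC90 to ECmax level; peak minus minimum fluorescence divided by baseline after agonist addition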
HEK293 Ca flux – nonspecific calcium signal in parental HEK293, confirmation, counter-screen for MrgX1 antagonist project, parental HEK293 cells, Fluo-4 calcium flux | Fluo-4 calcium fluorescence, FDSS | 2% of 4,000 active | shares compounds with MrgX1 antagonist | AID 624111, 2012 | fluorescence ratio F(max-min)/F0 at 10 µM;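 active = duplicate-averaged calcium fluorescence ratio at least three times the standard deviation of buffer wells, a nonspecific response in parental cells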
HEK293 Ca counter – calcium response in parental HEK293 cells, primary screen, counter-screen for MrgX1 allosteric activator project, cell-based, Fluo-4 calcium flux, duplicate; Fluo-4 fluorescence ratio; active compounds read high; AID 624114, 2012; shares compounds with MrgX1 antagonist; fluorescence ratio F(max-min)/F0 at 10 µM; 0.4% of 4,000 active;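 active = calcium fluorescence ratio, averaged over duplicates, at least 3 SD of the buffer-well ratio, meaning a nonspecific response in receptor-free cells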;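 also: untransfected parental HEK293 lacking MrgX1 used as counterscreen for MrgX1 allosteric activators; fluorescence change taken during the second addition on a kinetic imager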
HEK293 Ca cntr2 – calcium response in parental HEK293 cells, primary screen, counter-screen for MrgX1 agonist project, cell-based, Fluo-4 calcium flux, duplicate, agonist mode; fluorescence ratio F(max-min)/F0 at 10 µM; 8.7% of 4,000 active; Fluo-4 calcium fluorescence (FDSS); active compounds read high; AID 624115, 2012; shares compounds with MrgX1 antagonist;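 active = calcium fluorescence ratio at least three times the spread of buffer wells, meaning a non-specific response in parental cells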
Starred values were filed as active, the others as inactive; i = inactive; / = no result shown. Shown are actives, neighbours in structure and some others; about 3.5% of the full set was active somewhere.

SMILES | MrgX1 allo act | MrgX1 antagonist | MrgX1 ag | RGS4 pot | RGS4 inh | MrgX1 ant reconf | HEK293 Ca flux | HEK293 Ca counter | HEK293 Ca cntr2
COc1ccc(C(O)(C2CCCCC2)C(CN2CCOCC2)c2ccccc2)cc1 (stereo unspecified) | i | i | i | i | i | / | / | / | /
CC(=O)OCCN1C(=O)c2ccc(-c3nc4ccccc4c(=O)o3)cc2C1=O | i | i | i | i | i | / | / | / | /
CC(NC(=O)NC(N)=O)(C(F)(F)F)C(F)(F)F | i | -5.2* | i | i | i | i | i | i | i
CCC(=O)N(Cc1cc2ccc(C)cc2[nH]c1=O)c1ccccc1OC | i | i | i | i | i | / | / | / | /
COC(=O)C1=C(C)NC(=O)C1(Nc1ccc(Cl)cn1)C(F)(F)F (stereo unspecified) | i | -4.6* | i | i | i | i | i | i | i
O=C(Nc1ccc(S(=O)(=O)NCc2ccco2)cc1)C1CCCCC1 | i | i | i | i | i | / | / | / | /
COc1ccc(/C=N/N=C/c2ccc(OC)c(OC)c2)cc1OC | i | i | i | i | i | / | / | / | /
Cc1cc(NC(=O)CSc2nc(=O)n3cc(Cl)ccc3n2)no1 | i | -8.2* | i | i | i | 73%* | i | i | i
COc1cccc(NC(=O)/C=C/c2ccco2)c1 | i | i | i | i | i | / | / | / | /
CCc1nc2ccccc2c(C(=O)O)c1C | i | i | i | i | i | / | / | / | /
CCCn1nc(NC(=O)c2cccs2)c2cc3cccc(C)c3nc21 | i | i | i | i | i | / | / | / | /
COC(=O)CC/C(=N/Nc1ccc(Cl)c(Cl)c1)C(=O)OC | i | i | i | i | i | / | / | / | /
CC(=O)c1sc2nsc(SCCN3CCCCC3)c2c1N | i | -5.2* | i | i | i | i | i | i | 52*
CCSc1nc2c(c(=O)[nH]1)C(c1ccncc1)C(C(=O)OC(C)C)=C(C)N2 (stereo unspecified) | i | i | i | i | i | / | / | / | /
Cc1ccc2oc(-c3cccc(N)c3)nc2c1 | i | -6.2* | i | i | i | i | i | i | i
CCOC(=O)c1cnc(SC)nc1Oc1cccc(NS(=O)(=O)c2ccc(Cl)cc2)c1 | i | -8.7* | i | i | i | 73%* | i | i | i
O=C(OCC(=O)N1CCCc2ccccc21)c1cc(S(=O)(=O)N2CCOCC2)ccc1Cl | i | -4.5* | i | i | i | i | i | i | i
COc1ccccc1C(=O)NC(=O)COC(=O)Cn1cnc2c1c(=O)n(C)c(=O)n2C | i | i | i | i | i | / | / | / | /
Cc1ccc(NC(=O)CCc2ccc(C)o2)cc1 | i | i | i | i | i | / | / | / | /
